Reference: ChEMBL document CHEMBL1142065, “In vitro and in vivo activities of a new cephalosporin, FR264205, against Pseudomonas aeruginosa” (2007)
Converted amounts (≈) assume the structure as drawn. The source made the active and inactive calls. No cut-off for these calls is given here.

Key:
[1] = tested on: Pseudomonas aeruginosa; test: Antibacterial activity against Pseudomonas aeruginosa FP1380 expressing constitutive AmpC; type: functional
Outline: (§1)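 MIC by agar dilution (CLSI M7-A7) on Mueller-Hinton agar with twofold serial drug dilutions; 10^4 CFU spotted per spot; aerobic incubation 18 to 20 h at 35°C; MIC read as lowest concentration preventing visible growth.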

[2] = tested on: Pseudomonas aeruginosa; test: Antibacterial activity against Pseudomonas aeruginosa PAO1456 expressing constitutive AmpC; type: functional
Outline: (§2)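 Agar dilution MIC per NCCLS (CLSI) M7-A7 on Mueller-Hinton agar with twofold serial drug dilutions. Inoculum 10^4 CFU per spot, aerobic incubation 18 to 20 h at 35°C. MIC is the lowest concentration preventing visible growth.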

[3] = tested on: Pseudomonas aeruginosa; test: Antibacterial activity against Pseudomonas aeruginosa PAO4069 expressing inducible AmpC; type: functional; outline: as §2
[4] = tested on: Pseudomonas aeruginosa; test: Antibacterial activity against Pseudomonas aeruginosa KG2212 producing MexAB-OprM efflux pump; type: functional; outline: as §2
[5] = tested on: Pseudomonas aeruginosa; test: Antibacterial activity against Pseudomonas aeruginosa KG3056 producing MexCD-OprJ efflux pump; type: functional; outline: as §2
[6] = tested on: Pseudomonas aeruginosa; test: Antibacterial activity against Pseudomonas aeruginosa KG4545 producing MexXY efflux pump; type: functional; outline: as §2
[7] = tested on: Escherichia coli; test: Antibacterial activity against Escherichia coli C600 expressing ESBL TEM3; type: functional; outline: as §1
[8] = tested on: Escherichia coli; test: Antibacterial activity against Escherichia coli C600 expressing ESBL TEM4; type: functional; outline: as §1
[9] = tested on: Escherichia coli; test: Antibacterial activity against Escherichia coli C600 expressing ESBL TEM5; type: functional; outline: as §1
[10] = tested on: Escherichia coli; test: Antibacterial activity against Escherichia coli C600 expressing ESBL TEM6; type: functional; outline: as §1
[11] = tested on: Escherichia coli; test: Antibacterial activity against Escherichia coli C600 expressing ESBL TEM8; type: functional; outline: as §1
[12] = tested on: Escherichia coli; test: Antibacterial activity against Escherichia coli C600 expressing ESBL TEM9; type: functional; outline: as §1
[13] = tested on: Escherichia coli; test: Antibacterial activity against Escherichia coli C600 expressing ESBL SHV2; type: functional; outline: as §1
[14] = tested on: Escherichia coli; test: Antibacterial activity against Escherichia coli C600 expressing ESBL SHV3; type: functional; outline: as §1
[15] = tested on: Escherichia coli; test: Antibacterial activity against Escherichia coli C600 expressing ESBL SHV4; type: functional; outline: as §1
[16] = tested on: Escherichia coli; test: Antibacterial activity against Escherichia coli C600 expressing ESBL OXA2; type: functional; outline: as §1
[17] = tested on: Escherichia coli; test: Antibacterial activity against Escherichia coli C600 expressing ESBL CTX-M3; type: functional; outline: as §1
[18] = tested on: Escherichia coli; test: Antibacterial activity against Escherichia coli C600 expressing ESBL CTX-M18; type: functional; outline: as §1
[19] = tested on: Escherichia coli; test: Antibacterial activity against Escherichia coli C600; type: functional; outline: as §1
[20] = tested on: Pseudomonas aeruginosa; test: Antibacterial activity against Pseudomonas aeruginosa 22029 expressing metallo beta lactamase; type: functional; outline: as §2
[21] = tested on: Pseudomonas aeruginosa; test: Antibacterial activity against Pseudomonas aeruginosa KG4001 producing MexEF-OprN efflux pump; type: functional; outline: as §2
[22] = tested on: Pseudomonas aeruginosa; test: Antibacterial activity against Pseudomonas aeruginosa PAO1; type: functional; outline: as §2
[23] = tested on: Pseudomonas aeruginosa; test: Antibacterial activity against Pseudomonas aeruginosa PAO4222; type: functional; outline: as §2
[24] = tested on: Pseudomonas aeruginosa; test: Antibacterial activity against Pseudomonas aeruginosa PAO1 after 5 serial passages; type: functional
Outline: (§3)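 PAO1 passaged daily for five consecutive days in fresh Mueller-Hinton broth with twofold drug dilution series. Each next inoculum came from the tube at one-fourth the MIC. MIC change was followed across passages.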

[25] = tested on: Pseudomonas aeruginosa; test: Antibacterial activity against Pseudomonas aeruginosa 93; type: functional; outline: as §1
[26] = tested on: Pseudomonas aeruginosa; test: Efficacy against Pseudomonas aeruginosa 93 pulmonary infection in mouse assessed as reduction in bacterial counts at 2 mg/kg, sc; type: functional, organism-based; design: dose 2 mg/kg
Outline: (§4)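 Male ICR mice (4 weeks), made neutropenic with cyclophosphamide 200 mg/kg ip 4 days before infection. Under pentobarbital anesthesia (50 mg/kg iv) they were challenged intranasally with 3.30 log10 CFU of strain 93, grown on tryptic soy agar 35°C 20 h and suspended in saline. Dosed sc twice daily for 3 days from 3 h post-infection. Lung viable counts taken the day after last dose; 6 mice/dose.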

[27] = tested on: Pseudomonas aeruginosa; test: Efficacy against Pseudomonas aeruginosa 93 pulmonary infection in mouse assessed as reduction in bacterial counts at 10 mg/kg, sc; type: functional, organism-based; design: dose 10 mg/kg; outline: as §4
[28] = tested on: Pseudomonas aeruginosa; test: Efficacy against Pseudomonas aeruginosa 93 assessed as reduction in bacterial counts in mouse urinary tract infection model at 0.5 mg/kg; type: functional, organism-based; design: dose 0.5 mg/kg; details: Urine
Outline: (§5)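 Female ICR mice (4 weeks) were denied water 1 day. Under pentobarbital anesthesia they received 4.32 log10 CFU of strain 93 via the […], which was then clamped 5 h. Dosed sc at 5 h post-challenge plus twice daily for 2 days. Bilateral kidney viable counts taken the day after last treatment; 6 mice/dose.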

[29] = tested on: Pseudomonas aeruginosa; test: Efficacy against Pseudomonas aeruginosa 93 assessed as reduction in bacterial counts in mouse burn wound infection model at 50 mg/kg, relative to control; type: functional, organism-based; design: dose 50 mg/kg
Outline: (§6)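 Male ICR mice (4 weeks), anesthetized with pentobarbital, received an ethanol flame burn on the shaved back (0.1 ml flaming ethanol applied twice). The wound was inoculated with 4.60 log10 CFU of strain 93. Dosed iv twice daily for 3 days from 3 h post-infection. Lesion viable counts (CFU/g) taken the day after last dose versus untreated controls; 6 mice/dose.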

[30] = tested on: Pseudomonas aeruginosa; test: Efficacy against Pseudomonas aeruginosa 93 assessed as reduction in bacterial counts in mouse burn wound infection model at 10 mg/kg; type: functional, organism-based; design: dose 10 mg/kg; outline: as §6
[31] = tested on: Escherichia coli; test: Antibacterial activity against Escherichia coli C600 expressing ESBL TEM7; type: functional; outline: as §1
[32] = tested on: Pseudomonas aeruginosa; test: Antibacterial activity against Pseudomonas aeruginosa; type: functional; outline: as §2
[33] = tested on: Pseudomonas aeruginosa; test: Antibacterial activity against ceftazidime-resistant Pseudomonas aeruginosa; type: functional; outline: as §2
[34] = tested on: Pseudomonas aeruginosa; test: Antibacterial activity against imipenem-resistant Pseudomonas aeruginosa; type: functional; outline: as §2
[35] = tested on: Pseudomonas aeruginosa; test: Antibacterial activity against ciprofloxacin-resistant Pseudomonas aeruginosa; type: functional; outline: as §2
[36] = tested on: Escherichia coli; test: Antibacterial activity against Escherichia coli C600 expressing TEM1; type: functional; outline: as §1
[37] = tested on: Escherichia coli; test: Antibacterial activity against Escherichia coli C600 expressing TEM2; type: functional; outline: as §1
[38] = tested on: Escherichia coli; test: Antibacterial activity against Escherichia coli C600 expressing SHV1; type: functional; outline: as §1
[39] = tested on: Escherichia coli; test: Antibacterial activity against Escherichia coli C600 expressing OXA1; type: functional; outline: as §1
[40] = tested on: Pseudomonas aeruginosa; test: Efficacy against Pseudomonas aeruginosa 93 assessed as reduction in bacterial counts in mouse urinary tract infection model at 2 mg/kg; type: functional, organism-based; design: dose 2 mg/kg; details: Urine; outline: as §5
[41] = tested on: Pseudomonas aeruginosa; test: Reduction in susceptibility against Pseudomonas aeruginosa PAO1 after single passage; type: functional, organism-based; outline: as §3

Compound: Cn1c(N)c(NC(=O)NCCN)c[n+]1CC1=C(C(=O)O)N2C(=O)[C@@H](NC(=O)/C(=N\OC(C)(C)C(=O)[O-])c3nsc(N)n3)[C@H]2SC1 [CEFTOLOZANE]
- MIC [1]: 4 µg/mL (≈ 6 µM)
- MIC [2]: 1 µg/mL (≈ 1.5 µM)
- MIC [3]: 0.5 µg/mL (≈ 0.75 µM)
- MIC [4]: 0.5 µg/mL (≈ 0.75 µM)
- MIC [5]: 0.25 µg/mL (≈ 0.375 µM)
- MIC [6]: 0.5 µg/mL (≈ 0.75 µM)
- MIC [7]: 1 µg/mL (≈ 1.5 µM)
- MIC [8]: 2 µg/mL (≈ 3 µM)
- MIC [9]: 32 µg/mL (≈ 48 µM)
- MIC [10]: 32 µg/mL (≈ 48 µM)
- MIC [11]: 16 µg/mL (≈ 24 µM)
- MIC [12]: 32 µg/mL (≈ 48 µM)
- MIC [13]: 32 µg/mL (≈ 48 µM)
- MIC [14]: 32 µg/mL (≈ 48 µM)
- MIC [15]: 16 µg/mL (≈ 24 µM)
- MIC [16]: 4 µg/mL (≈ 6 µM)
- MIC [17]: 16 µg/mL (≈ 24 µM)
- MIC [18]: 16 µg/mL (≈ 24 µM)
- MIC [19]: 0.25 µg/mL (≈ 0.375 µM)
- MIC [20]: > 128 µg/mL
- MIC [21]: 0.5 µg/mL (≈ 0.75 µM)
- MIC [22]: 0.5 µg/mL (≈ 0.75 µM)
- MIC [23]: 0.5 µg/mL (≈ 0.75 µM)
- MIC [24]: 2 µg/mL (≈ 3 µM)
- MIC [25]: 0.25 µg/mL (≈ 0.375 µM)
- Activity [26]: Active
- Activity [27]: Active
- Activity [28]: Active
- Activity [29]: Active
- Activity [30]: Active
- MIC [31]: 32 µg/mL (≈ 48 µM)
- MIC50 [32]: 0.5 µg/mL (≈ 0.75 µM)
- MIC90 [32]: 1 µg/mL (≈ 1.5 µM)
- MIC50 [33]: 2 µg/mL (≈ 3 µM)
- MIC90 [33]: 4 µg/mL (≈ 6 µM)
- MIC [34]: 0.5 µg/mL (≈ 0.75 µM)
- MIC50 [34]: 0.5 µg/mL (≈ 0.75 µM)
- MIC90 [34]: 1 µg/mL (≈ 1.5 µM)
- MIC50 [35]: 1 µg/mL (≈ 1.5 µM)
- MIC90 [35]: 2 µg/mL (≈ 3 µM)
- MIC [36]: 0.25 µg/mL (≈ 0.375 µM)
- MIC [37]: 0.5 µg/mL (≈ 0.75 µM)
- MIC [38]: 0.5 µg/mL (≈ 0.75 µM)
- MIC [39]: 0.5 µg/mL (≈ 0.75 µM)
- Activity [40]: Active

Compound: CC(C)(O/N=C(\C(=O)N[C@@H]1C(=O)N2C(C(=O)[O-])=C(C[n+]3ccccc3)CS[C@H]12)c1csc(N)n1)C(=O)O [CEFTAZIDIME]
- MIC [1]: > 128 µg/mL
- MIC [2]: 32 µg/mL (≈ 58.5 µM)
- MIC [3]: 2 µg/mL (≈ 3.66 µM)
- MIC [4]: 2 µg/mL (≈ 3.66 µM)
- MIC [5]: 0.5 µg/mL (≈ 0.915 µM)
- MIC [6]: 2 µg/mL (≈ 3.66 µM)
- MIC [7]: 32 µg/mL (≈ 58.5 µM)
- MIC [8]: 32 µg/mL (≈ 58.5 µM)
- MIC [9]: 32 µg/mL (≈ 58.5 µM)
- MIC [10]: 64 µg/mL (≈ 117 µM)
- MIC [11]: 128 µg/mL (≈ 234 µM)
- MIC [12]: 32 µg/mL (≈ 58.5 µM)
- MIC [13]: 128 µg/mL (≈ 234 µM)
- MIC [14]: > 128 µg/mL
- MIC [15]: 128 µg/mL (≈ 234 µM)
- MIC [16]: 4 µg/mL (≈ 7.32 µM)
- MIC [17]: 4 µg/mL (≈ 7.32 µM)
- MIC [18]: 4 µg/mL (≈ 7.32 µM)
- MIC [19]: 0.25 µg/mL (≈ 0.457 µM)
- MIC [20]: > 128 µg/mL
- MIC [21]: 2 µg/mL (≈ 3.66 µM)
- MIC [22]: 2 µg/mL (≈ 3.66 µM)
- MIC [23]: 2 µg/mL (≈ 3.66 µM)
- Activity [41]: Active
- MIC [25]: 1 µg/mL (≈ 1.83 µM)
- Activity [26]: Active
- Activity [27]: Active
- MIC [31]: 64 µg/mL (≈ 117 µM)
- MIC50 [32]: 2 µg/mL (≈ 3.66 µM)
- MIC90 [32]: 16 µg/mL (≈ 29.3 µM)
- MIC50 [33]: 64 µg/mL (≈ 117 µM)
- MIC90 [33]: 128 µg/mL (≈ 234 µM)
- MIC50 [34]: 4 µg/mL (≈ 7.32 µM)
- MIC90 [34]: 16 µg/mL (≈ 29.3 µM)
- MIC50 [35]: 8 µg/mL (≈ 14.6 µM)
- MIC90 [35]: 64 µg/mL (≈ 117 µM)
- MIC [36]: 0.25 µg/mL (≈ 0.457 µM)
- MIC [37]: 1 µg/mL (≈ 1.83 µM)
- MIC [38]: 1 µg/mL (≈ 1.83 µM)
- MIC [39]: 0.5 µg/mL (≈ 0.915 µM)
